Measured values published in ChEMBL document CHEMBL1177791, “Discovery of piperidin-4-yl-aminopyrimidines as HIV-1 reverse transcriptase inhibitors. N-benzyl derivatives with broad potency against resistant mutant viruses” (Bioorg Med Chem Lett, 2010).

What was measured:
[1] = biological target: Human immunodeficiency virus type 1 reverse transcriptase (Human immunodeficiency virus 1, UniProt Q72547); experiment: Inhibition of wild type HIV1 reverse transcriptase by SPA heteropolymeric assay
Procedure, shortened: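 Recombinant RT, heteropolymeric assay of RNA-dependent DNA polymerase activity with biotinylated primer oligonucleotide and tritiated dNTP substrate; new DNA quantified by capturing biotinylated primer on streptavidin-coated SPA beads; IC50 reported.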

[2] = biological target: Human immunodeficiency virus type 1 reverse transcriptase (Human immunodeficiency virus 1, UniProt Q72547, K103N/Y181C); experiment: Inhibition of HIV1 reverse transcriptase K103N/Y181C double mutant by SPA heteropolymeric assay
Procedure, shortened: (§1)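 Recombinant mutant RT, heteropolymeric assay of RNA-dependent DNA polymerase activity. Uses a biotinylated primer oligonucleotide and tritiated dNTP substrate. Newly synthesized DNA is captured via the biotinylated primer on streptavidin-coated scintillation proximity beads and counted. Reported as IC50.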

[3] = biological target: Human immunodeficiency virus type 1 reverse transcriptase (Human immunodeficiency virus 1, UniProt Q72547, Y188L); experiment: Inhibition of HIV1 reverse transcriptase Y188L mutant by SPA heteropolymeric assay; procedure, shortened: as §1
[4] = system: Human immunodeficiency virus 1; experiment: Antiviral activity against HIV1 expressing reverse transcriptase Y188L mutant infected in human MT4 cells assessed as reduction in virus-induced cytopathic effect; format: functional, organism-based; conditions: Human immunodeficiency virus 1, MT4
Procedure, shortened: (§2)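 Compound incubated with HIV-1-infected MT4 cells in medium containing 10% fetal bovine serum. Read-out was reduction of viral cytopathic effect on the cells, reported as EC50.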

[5] = system: Human immunodeficiency virus 1; experiment: Antiviral activity against HIV1 expressing reverse transcriptase K103N/Y181C double mutant infected in human MT4 cells assessed as reduction in virus-induced cytopathic effect; format: functional, organism-based; conditions: Human immunodeficiency virus 1, MT4; procedure, shortened: as §2
[6] = system: Human immunodeficiency virus 1; experiment: Antiviral activity against HIV1 infected in human MT4 cells assessed as reduction in virus-induced cytopathic effect; format: functional, organism-based; conditions: Human immunodeficiency virus 1, MT4
[7] = system: Human immunodeficiency virus 1; experiment: Antiviral activity against HIV1 expressing reverse transcriptase V106A mutant infected in human MT4 cells assessed as reduction in virus-induced cytopathic effect; format: functional, organism-based; conditions: Human immunodeficiency virus 1, MT4; procedure, shortened: as §2
[8] = system: Human immunodeficiency virus 1; experiment: Antiviral activity against HIV1 expressing reverse transcriptase G190A mutant infected in human MT4 cells assessed as reduction in virus-induced cytopathic effect; format: functional, organism-based; conditions: Human immunodeficiency virus 1, MT4; procedure, shortened: as §2
[9] = system: Human immunodeficiency virus 1; experiment: Antiviral activity against wild type HIV1 infected in human MT4 cells assessed as reduction in virus-induced cytopathic effect in presence of 40 % human serum; format: functional, organism-based; conditions: Human immunodeficiency virus 1, MT4
[10] = system: Human immunodeficiency virus 1; experiment: Antiviral activity against HIV1 expressing reverse transcriptase K103N/L100I double mutant infected in human MT4 cells assessed as reduction in virus-induced cytopathic effect; format: functional, organism-based; conditions: Human immunodeficiency virus 1, MT4; procedure, shortened: as §2
[11] = system: Human immunodeficiency virus 1; experiment: Antiviral activity against wild type HIV1 infected in human MT4 cells assessed as reduction in virus-induced cytopathic effect in presence of 10 % fetal bovine serum; format: functional, organism-based; conditions: Human immunodeficiency virus 1, MT4

For Cc1cc(C#N)cc(C)c1Oc1nc(NC2CCN(Cc3ccc(C#N)cc3)CC2)ncc1Br, which IC50 [1] is on record?
Its IC50 is 21 nM.

What about the IC50 [2] of the same molecule?
Its IC50 is 18 nM.

What about the IC50 [3] of the same molecule?
Its IC50 is 41 nM.

With Cc1cc(C#N)cc(C)c1Oc1ccnc(NC2CCN(Cc3ccc(S(C)(=O)=O)cc3)CC2)n1 as the molecule, how does the IC50 [4] read?
Its IC50 is 16.9 nM.

What about the IC50 [1] of the same molecule?
The IC50 was 34 nM.

What about the IC50 [2] of the same molecule?
Its IC50 is 50 nM.

And the IC50 [5]?
Its IC50 is 20.2 nM.

And the IC50 [3]?
The IC50 was 72 nM.

Which results are given for Cc1cc(C#N)cc(C)c1Oc1nc(NC2CCN(Cc3ccc(C(N)=O)cc3Cl)CC2)ncc1Br?
IC50 [4]: 30.2 nM; IC50 [1]: 131 nM; IC50 [2]: 69 nM; IC50 [5]: 52.7 nM; IC50 [3]: 519 nM; IC50 [6]: 41.5 nM

What does the source list for Cc1cc(C#N)cc(C)c1Oc1nc(NC2CCN(Cc3ccc(S(C)(=O)=O)cc3Cl)CC2)ncc1Br?
IC50 [7]: 2 nM; IC50 [8]: 1.8 nM; IC50 [4]: 2.8 nM; IC50 [9]: 48.7 nM; IC50 [10]: 5.9 nM; IC50 [1]: 45 nM; IC50 [2]: 28 nM; IC50 [5]: 7.3 nM; IC50 [11]: 6.1 nM; IC50 [3]: 216 nM; IC50 [6]: 6.1 nM

How did the IC50 [4] turn out when Cc1cc(C#N)cc(C)c1Oc1ccnc(NC2CCN(Cc3ccc(S(N)(=O)=O)cc3Cl)CC2)n1 was run?
The IC50 was 1.4 nM.

What about the IC50 [1] of the same molecule?
Its IC50 is 84 nM.

And the IC50 [2]?
The IC50 was 25 nM.

What about the IC50 [5] of the same molecule?
Its IC50 is 21.4 nM.

What about the IC50 [3] of the same molecule?
The IC50 was 105 nM.

What about the IC50 [6] of the same molecule?
Its IC50 is 4.4 nM.

For Cc1cc(C#N)cc(C)c1Oc1nc(NC2CCN(Cc3ccc(Cl)cc3)CC2)ncc1Br, which IC50 [1] is on record?
The IC50 was 152 nM.

What about the IC50 [2] of the same molecule?
The IC50 was 129 nM.

And the IC50 [3]?
Its IC50 is 793 nM.

What does the source list for Cc1cc(C#N)cc(C)c1Oc1nc(NC2CCN(Cc3ccccc3)CC2)ncc1Br?
IC50 [4]: 9.1 nM; IC50 [1]: 19 nM; IC50 [2]: 15 nM; IC50 [5]: > 100 nM; IC50 [3]: 70 nM; IC50 [6]: 6.5 nM

Which results are given for Cc1cc(C#N)cc(C)c1Oc1nc(NC2CCN(Cc3ccccc3C#N)CC2)ncc1Br?
IC50 [1]: 29 nM; IC50 [2]: 62 nM; IC50 [3]: 43 nM

Which IC50 [4] does the source give for Cc1cc(C#N)cc(C)c1Oc1nc(NC2CCN(Cc3ccc(S(C)(=O)=O)cc3)CC2)ncc1Br here?
Its IC50 is less than 1.2 nM.

What about the IC50 [1] of the same molecule?
The IC50 was 28 nM.

What about the IC50 [2] of the same molecule?
The IC50 was 14 nM.

What about the IC50 [5] of the same molecule?
The IC50 was 35.7 nM.

What about the IC50 [3] of the same molecule?
The IC50 was 28 nM.

What about the IC50 [6] of the same molecule?
Its IC50 is 5.2 nM.

Which IC50 [4] does the source give for Cc1cc(C#N)cc(C)c1Oc1ccnc(NC2CCN(Cc3ccc(S(C)(=O)=O)cc3Cl)CC2)n1 here?
The IC50 was 46.5 nM.

What about the IC50 [1] of the same molecule?
The IC50 was 22 nM.

What about the IC50 [2] of the same molecule?
The IC50 was 30 nM.

What about the IC50 [5] of the same molecule?
Its IC50 is 67.2 nM.

What about the IC50 [3] of the same molecule?
Its IC50 is 263 nM.

What about the IC50 [6] of the same molecule?
The IC50 was 24.6 nM.

Which IC50 [1] does the source give for Cc1cc(C#N)cc(C)c1Oc1nc(NC2CCN(Cc3cccc(C#N)c3)CC2)ncc1Br here?
The IC50 was 23 nM.

What about the IC50 [2] of the same molecule?
Its IC50 is 27 nM.

And the IC50 [3]?
Its IC50 is 37 nM.

Cc1cc(C#N)cc(C)c1Oc1nc(NC2CCN(c3ccccc3)C2)ncc1Br (centres undefined) was tested. Which IC50 [1] did it give?
The IC50 was 67 nM.

What about the IC50 [2] of the same molecule?
Its IC50 is greater than 1000 nM.

And the IC50 [3]?
Its IC50 is 718 nM.

Which results are given for Cc1cc(C#N)cc(C)c1Oc1ccnc(NC2CCN(Cc3ccccc3)CC2)n1?
IC50 [4]: 43.6 nM; IC50 [1]: 87 nM; IC50 [2]: 216 nM; IC50 [5]: > 100 nM; IC50 [3]: 372 nM; IC50 [6]: 3.3 nM

Which IC50 [1] does the source give for Cc1cc(C#N)cc(C)c1Oc1ccnc(NCCC(=O)Nc2ccc(S(N)(=O)=O)cc2Cl)n1 here?
Its IC50 is 900 nM.

And the IC50 [2]?
Its IC50 is greater than 1000 nM.

And the IC50 [3]?
Its IC50 is greater than 10000 nM.

How did the IC50 [7] turn out when Cc1cc(C#N)cc(C)c1Oc1nc(NC2CCN(Cc3ccc(S(N)(=O)=O)cc3Cl)CC2)ncc1Br was run?
Its IC50 is 2.3 nM.

What about the IC50 [8] of the same molecule?
Its IC50 is 6 nM.

What about the IC50 [4] of the same molecule?
Its IC50 is 3.2 nM.

And the IC50 [9]?
Its IC50 is 61.5 nM.

And the IC50 [10]?
Its IC50 is 9.1 nM.

And the IC50 [1]?
Its IC50 is 90 nM.

And the IC50 [2]?
The IC50 was 21 nM.

And the IC50 [5]?
Its IC50 is 18.9 nM.

And the IC50 [11]?
The IC50 was 9.9 nM.

What about the IC50 [3] of the same molecule?
Its IC50 is 208 nM.

What about the IC50 [6] of the same molecule?
Its IC50 is 9.9 nM.

How did the IC50 [4] turn out when Cc1cc(C#N)cc(C)c1Oc1nc(NC2CCN(Cc3ccc(C#N)cc3Cl)CC2)ncc1Br was run?
Its IC50 is 11.6 nM.

What about the IC50 [1] of the same molecule?
The IC50 was 146 nM.

And the IC50 [2]?
The IC50 was 159 nM.

And the IC50 [5]?
Its IC50 is 67.4 nM.

What about the IC50 [6] of the same molecule?
The IC50 was 17.6 nM.

Cc1cc(C#N)cc(C)c1Oc1nc(NC2CCN(Cc3cccc(Cl)c3)CC2)ncc1Br was tested. Which IC50 [1] did it give?
The IC50 was 241 nM.

And the IC50 [2]?
Its IC50 is 229 nM.

Which IC50 [1] does the source give for Cc1cc(C#N)cc(C)c1Oc1nc(NC2CCN(c3ccccc3)CC2)ncc1Br here?
Its IC50 is 192 nM.

What about the IC50 [2] of the same molecule?
The IC50 was 112 nM.

And the IC50 [3]?
Its IC50 is 334 nM.

Cc1cc(C#N)cc(C)c1Oc1nc(NC2CCN(Cc3ccc(C(=O)O)cc3Cl)CC2)ncc1Br was tested. Which IC50 [1] did it give?
The IC50 was 32 nM.

What about the IC50 [2] of the same molecule?
Its IC50 is 28 nM.

What about the IC50 [5] of the same molecule?
Its IC50 is 74.2 nM.

What about the IC50 [3] of the same molecule?
The IC50 was 86 nM.

And the IC50 [6]?
Its IC50 is 3.9 nM.

Which IC50 [7] does the source give for O=C1Nc2ccc(Cl)cc2[C@@](C#CC2CC2)(C(F)(F)F)O1 [EFAVIRENZ] here?
The IC50 was 5.7 nM.

What about the IC50 [8] of the same molecule?
Its IC50 is 6 nM.

What about the IC50 [4] of the same molecule?
Its IC50 is greater than 1000 nM.

And the IC50 [10]?
The IC50 was greater than 500 nM.

For Cc1cc(C#N)cc(C)c1Oc1nc(Nc2ccc(C#N)cc2)nc(N)c1Br [ETRAVIRINE], which IC50 [8] is on record?
Its IC50 is 1.1 nM.

And the IC50 [4]?
Its IC50 is 3.1 nM.

What about the IC50 [9] of the same molecule?
The IC50 was 25.9 nM.

And the IC50 [10]?
The IC50 was 9.5 nM.
